Source: PubChem BioAssay (several laboratories)
Hits are enriched below; roughly 4.5% of the tested compounds scored in any of these assays.
MrgX1 PAM = allosterically activates human MrgX1 receptor signaling. MrgX1-HEK293, Fluo-4 calcium flux, FDSS; active compounds read high. B-score at 10 µM. 0.63% of 310,000 active. AID 588675;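 active means plate-corrected calcium response at least 3 library SD above typical, normal starting fluorescence, not activating the receptor alone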;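 further: compound read alongside a low EC10 to EC30 dose of BAM8-22 agonist; peak minus trough fluorescence over baseline measured at the second addition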
Target sequence (Q96LB2 whole entry, looked up): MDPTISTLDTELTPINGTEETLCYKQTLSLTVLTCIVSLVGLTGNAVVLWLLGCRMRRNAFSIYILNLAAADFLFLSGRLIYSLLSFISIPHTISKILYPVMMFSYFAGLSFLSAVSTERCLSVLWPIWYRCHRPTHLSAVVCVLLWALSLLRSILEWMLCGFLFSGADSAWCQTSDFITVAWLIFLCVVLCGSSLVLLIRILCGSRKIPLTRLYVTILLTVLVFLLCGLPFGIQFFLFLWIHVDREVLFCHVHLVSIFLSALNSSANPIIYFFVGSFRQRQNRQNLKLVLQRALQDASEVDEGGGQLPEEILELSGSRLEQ
PHOSPHO1 block = PHOSPHO1 (human) inhibition; Q8TCT1; recombinant PHOSPHO1, absorbance phosphatase assay; inhibition, % at 13.3 µM; 1.1% of 290,000 active; in the data active means inhibition above about 60%
RGS4 inh = human RGS4 inhibition. HEK293 M3R/RGS4 inducible, Fluo-4 calcium flux; active compounds read high; triggered by carbachol at its EC20. AID 463165. B-score at 10 µM. 0.45% of 310,000 active. P49798;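 active means B-score, a plate-corrected calcium signal, over three deviations above library mean, with baseline fluorescence within five deviations of library mean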;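 further: RGS4 expression induced by doxycycline in cells with stable M3 receptor; B-score is computed from the integrated fluorescence ratio over baseline after carbachol; higher B-score means a larger calcium signal and so more RGS4 inhibition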
Target sequence (P49798 whole entry, looked up): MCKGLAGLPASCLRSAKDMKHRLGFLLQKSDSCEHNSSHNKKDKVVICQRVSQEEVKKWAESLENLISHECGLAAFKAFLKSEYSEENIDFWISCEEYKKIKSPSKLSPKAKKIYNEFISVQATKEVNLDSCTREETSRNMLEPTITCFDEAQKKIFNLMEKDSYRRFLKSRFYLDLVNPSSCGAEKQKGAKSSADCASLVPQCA
MrgX1 antagonist = antagonists of human MrgX1 receptor; Q96LB2; MRGX1-HEK293 calcium flux, Fluo-4, BAM8-22 antagonism; active compounds read low; B-score at 10 µM; 1.3% of 310,000 active;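 active means calcium-response B-score plate-corrected more than 3 library SD below zero, starting fluorescence within 5 deviations, no agonist response on first addition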;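 further: peak minus trough fluorescence over baseline after final BAM8-22 challenge near maximal dose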
RGS4 pot = RGS4 potentiation or activation. HEK293 M3R/inducible RGS4, carbachol calcium flux Fluo4; active compounds read low. B-score at 10 µM. 0.92% of 310,000 active;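 active means B-score of the integrated calcium signal more than 4 SD below the library mean, with starting fluorescence not abnormally high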;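 further: negative B-score means reduced calcium response which marks RGS4 activation or potentiation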
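Detection: kinetic calcium fluorescence imaging with Fluo4-AM dye, 2 µM / Material: HEK293 cells with stable M3R and inducible RGS4 / Schedule: recording 10 s baseline at 1 Hz, 100 s post-agonist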
MrgX1 agonist = agonists of human MrgX1 receptor | Q96LB2 | MrgX1-HEK293 cells, Fluo-4 calcium fluorescence, agonist mode; active compounds read high | B-score at 10 µM | 0.44% of 310,000 active | AID 588627;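 active means calcium response B-score plate-corrected fluorescence ratio at least 3 library SD, with starting fluorescence B-score inside 5 SD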
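Assay system: stable human MrgX1 HEK293 cell line. Quantity: 15,000 cells per well. Schedule: cells plated overnight, dye loaded 0.5 h 37 °C, 0.5 h room temperature. Detection: Fluo-4 NW calcium-flux fluorescence, kinetic read. Read-out basis: peak-minus-minimum fluorescence over baseline, converted to B scores. Control set: positive and negative control wells on each plate.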
A number is an active result; . = inactive; / = no result shown.

SMILES	MrgX1 PAM	PHOSPHO1 block	RGS4 inh	MrgX1 antagonist	RGS4 pot	MrgX1 agonist
CCOC(=O)CSc1nc(-c2ccccc2)nc2c1oc1ccccc12	.	.	.	.	-7.3	.
CCC(C)Nc1nc(N)c([N+](=O)[O-])c(NCCO)n1 (stereo not drawn)	17	.	.	.	.	.
CSCc1c(C(=O)Nc2ccc3c(c2)OCO3)oc2ccccc12	.	.	.	.	.	.
c1ccc(-n2cnc3cc(NCc4cccs4)ccc32)cc1	.	.	.	.	.	.
Cc1ccc(/C=C2\SC(=S)N(c3cccnc3)C2=O)o1	.	.	.	.	.	.
COc1cc2nc(NC(=O)c3ccccc3)sc(=O)c2cc1OC	/	.	.	/	.	/
C[C@H]1CCC[C@@]2(O[C@H](CCO)C[C@H](O)[C@H]2O)O1	.	/	.	.	.	.
CC(/C=N/n1c(-c2ccccc2)n[nH]c1=S)=C\c1ccco1	.	84	.	.	-7.2	.
CCOc1ccc(CCNC(=O)c2ccc(CS(=O)Cc3cccc(Cl)c3)o2)cc1 (stereo not drawn)	.	.	.	.	-9.4	.
Cc1cc(NS(=O)(=O)c2ccc(NC(=O)CSc3nc4ncc(Br)cc4[nH]3)cc2)nc(C)n1	.	72.2	.	.	.	.
COc1ccc(Cn2c(=O)n(Cc3ccco3)c(=N)c3c4c(sc32)COC(C)(C)C4)cc1	.	.	/	.	/	.
Cc1nn(CCc2n[nH]c(=S)n2-c2ccc(F)cc2)c(C)c1[N+](=O)[O-]	.	94.5	.	.	.	.
COc1ccc(-c2ccc(=O)n(Cc3cccc(Cl)c3)n2)cc1	7.85	.	.	.	.	.
C#CCOCCOCCOCCNc1nc(N2CCN(C(=O)CCCCCCCCCCNC(=O)[C@@H](CCSC)n3cc(CCO)nn3)CC2)nc(N2CCN(C(=O)CCCCCCCCCCNC(=O)[C@H]([C@@H](C)CC)n3cc(CCCCCN)nn3)CC2)n1	14.7	/	/	.	/	.
Cc1snc(SCC(=O)c2ccc(Cl)cc2)c1C#N	.	83.9	.	.	.	.
Cc1c(NC(=O)COc2cccc(Cl)c2Cl)c(=O)n(-c2ccccc2)n1C	.	/	.	.	.	.
CC1=C(C)NC(=S)SC1	.	73.3	.	.	.	.
CCN(CC)S(=O)(=O)c1ccc2oc(C(=O)O)c(C)c2c1	.	.	.	.	.	.
Cc1ccc(Nc2nnc(SCC(=O)c3ccc(Br)s3)s2)c(C)c1	.	.	.	.	.	.
CSc1cccc(NC(=O)c2ccc(CN3CCc4ccccc4C3)cc2)c1	.	.	.	-8.2	.	.
O=C(O)/C=C/C(=O)NCc1ccccn1	.	.	.	-6.71	.	.
CN1CCN(/N=C/c2ccc(-c3ccc([N+](=O)[O-])cc3Cl)o2)CC1	.	.	.	-4.6	.	.
CCOC(=O)C1CCN(C(=O)Nc2cc(Cl)cc(Cl)c2)CC1	.	.	.	.	.	.
Cc1ccc(Nc2nc(N)nc(CN3CCN(C)CC3)n2)cc1C	/	.	/	/	/	/
Cc1cc(C)c2sc(N(CCCN(C)C)C(=O)c3ccc(S(=O)(=O)N4CCc5ccccc5C4)cc3)nc2c1	.	/	.	-7.5	.	.
SMILES	MrgX1 PAM	PHOSPHO1 block	RGS4 inh	MrgX1 antagonist	RGS4 pot	MrgX1 agonist
COc1ccc(/C=N\N=C2/SC(CC(=O)O)C(=O)N2c2ccc(O)cc2)cc1OC (stereo not drawn)	.	.	.	.	.	.
COc1ccc(NC(=O)c2ccc(-c3ccc([N+](=O)[O-])cc3)o2)cc1OC	.	.	.	-5.27	.	.
Cc1cc(C)n(CC(=O)N/N=C/c2ccc(C)o2)n1	.	62.3	.	.	.	.
O=C(CCc1nnc(CCCc2ccccc2)o1)NCCCC1CCCC1	.	.	.	.	.	.
CC(=O)N1CCN(c2nc(-c3ccco3)c3c(c2C#N)CC(C)(C)SC3)CC1	.	86	.	.	.	.
Cc1ccc(NC(=O)Cn2ncc3c([nH]c4ccccc43)c2=O)cc1Cl	.	63	.	.	.	.
Nc1c(C=C2C=CC(=O)C=C2)c(=O)nc2snc(SCc3ccccc3)n12	.	/	.	.	.	.
COc1ccc(NC(=O)CO/N=C2/CCCc3nonc32)c(OC)c1	.	.	.	-5.5	.	.
c1ccc(Cn2nnc3c(N4CCCC4)ncnc32)cc1	.	.	.	.	.	.
CCN(CC)S(=O)(=O)c1ccc(N2CCN(S(=O)(=O)c3ccccc3C#N)CC2)nc1	.	.	/	-5	/	.
NC(=O)CSc1nnc(COc2ccc3ccccc3c2)o1	.	.	.	.	.	.
COc1ccc(-c2[nH]ncc2CN2CCN(C(=O)c3ccco3)CC2)cc1F	.	.	.	.	.	.
O=C(NC(=S)Nc1ccccn1)c1cccc([N+](=O)[O-])c1	.	.	.	.	.	.
O=S(=O)(Nc1nnc(C(F)(F)F)s1)c1ccc(Cl)cc1	.	.	.	.	.	.
Cc1nc2sc(C(c3ccco3)N3CCN(C(c4ccccc4)c4ccccc4)CC3)c(O)n2n1 (stereo not drawn)	.	.	.	.	.	.
Cc1c2ccccc2nc2c(F)c(N(C)C)c(F)c(F)c12	.	.	.	-8.1	.	.
COc1cccc(/C=N/Nc2nc3ccccc3n3cnnc23)c1O	.	.	.	.	-7.1	.
O=C(c1cc(COc2ccc3ncccc3c2)on1)N1CCC(O)CC1	.	61.5	.	.	.	.
CC(C)(C)NC(=O)NC(=O)CSc1n[nH]c(-c2ccccc2Br)n1	.	62.9	.	.	.	.
COc1ccc(C(=O)Nc2cccc(-c3ccc(N4CCOCC4)nn3)c2)cc1OC	.	/	.	.	.	.
Cc1ccc(S(=O)(=O)N2CCOCC2)cc1NC(=O)Cn1nc(C)c([N+](=O)[O-])c1C	.	/	.	-5	.	.
CCn1nc(NS(=O)(=O)c2ccc(NC(C)=O)cc2)c2cc3ccc(C)cc3nc21	.	.	.	.	.	.
O=C(O)CCCCCCC1C(=O)NC(=O)N1CCC(O)C1CCCCC1 (stereo not drawn)	.	.	.	.	.	31
Cc1cccc(C(C)C)c1NC(=O)COC(=O)CCN1C(=O)C2CC=CCC2C1=O (stereo not drawn)	.	70	.	.	.	.
Cc1cc2occ(CC(=O)N(CCC(C)C)c3c(N)n(Cc4ccccc4)c(=O)[nH]c3=O)c2cc1C	.	/	.	.	.	.
Clc1ccc2c(c1)C(N1CCNCC1)Cc1ccccc1S2 (stereo not drawn)	.	.	.	.	-7.81	.
